Measured values from ChEMBL document CHEMBL4732226, “Discovery of a potent G-protein-coupled receptor 119 agonist for the treatment of type 2 diabetes” (Bioorg Med Chem, 2021).
The source made the active and inactive calls. The calls are words filed in the database; no cut-off is given here.

Assays:
[1] = Toxicity in male Wistar rat assessed as glucose level at 100 mg/kg, po after 28 days (reference value: 89.02 +/- 13.41 mg/dl); type: organism-based; settings: in vivo, 672 h, time 28 day
[2] = Toxicity in female Wistar rat assessed as ratio of liver to body weight at 200 mg/kg, po after 28 days (reference value: 3.219 +/- 0.221); type: organism-based; settings: in vivo, 672 h, time 28 day
[3] = Toxicity in male Wistar rat assessed as ratio of liver to body weight at 200 mg/kg, po after 28 days (reference value: 3.142 +/- 0.231); type: organism-based; settings: in vivo, 672 h, time 28 day
[4] = Toxicity in male Wistar rat assessed as creatinine level at 200 mg/kg, po after 28 days (reference value: 0.61 +/- 0.04 mg/dl); type: organism-based; settings: in vivo, 672 h, time 28 day
[5] = Toxicity in female Wistar rat assessed as albumin level at 200 mg/kg, po after 28 days (reference value: 3.57 +/- 0.14 g.dl); type: organism-based; settings: in vivo, 672 h, time 28 day
[6] = AUC(0 to t) in Wistar rat at 10 mg/kg, po up to 24 hrs; type: ADME, organism-based; set-up: route oral, dose 10 mg/kg, time <=24; settings: in vivo
Procedure, shortened: (§1)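 Single oral dose at 10 mg/kg given to male Wistar rats and to Beagle dogs; bioavailability also determined in both species.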

[7] = Toxicity in female Wistar rat assessed as ALT level at 400 mg/kg, po after 28 days (reference value: 21.28 +/- 2.31 U/L); type: organism-based; settings: in vivo, 672 h, time 28 day
[8] = Toxicity in female Wistar rat assessed as urea level at 200 mg/kg, po after 28 days (reference value: 48.09 +/- 5.3 mg/dl); type: organism-based; settings: in vivo, 672 h, time 28 day
[9] = Toxicity in female Wistar rat assessed as glucose level at 100 mg/kg, po after 28 days (reference value: 78.4 +/- 8.36 mg/dl); type: organism-based; settings: in vivo, 672 h, time 28 day
[10] = Toxicity in male Wistar rat assessed as urea level at 200 mg/kg, po after 28 days (reference value: 58.14 +/- 9.13 mg/dl); type: organism-based; settings: in vivo, 672 h, time 28 day
[11] = Toxicity in female Wistar rat assessed as globulin level at 200 mg/kg, po after 28 days (reference value: 2.44 +/- 0.18 g/dl); type: organism-based; settings: in vivo, 672 h, time 28 day
[12] = Toxicity in female Wistar rat assessed as ALT level at 100 mg/kg, po after 28 days (reference value: 21.28 +/- 2.31 U/L); type: organism-based; settings: in vivo, 672 h, time 28 day
[13] = Toxicity in female Wistar rat assessed as ophthalmic examination at 400 mg/kg, po after 28 days; type: organism-based; settings: in vivo, 672 h, time 28 day
Procedure, shortened: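 Repeated-dose oral toxicity by gavage in Wistar rats, 10 males and 10 females per group, given 100, 200 or 400 mg/kg once daily for 28 days. Endpoints were clinical signs, mortality, neurobehaviour, food intake, ophthalmic examination and body weight. Animals were sacrificed on day 29 for blood biochemistry, organ-to-body weight ratios and histopathology.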

[14] = molecular target: T1, Glucose-dependent insulinotropic receptor (Homo sapiens) (UniProt Q8TDV5); assay: Agonist activity at human GPR119 stably transfected in CHO-K1 cells assessed as increase in cAMP stimulation after 1 hr by enzyme immunoassay relative to AR231453; type: functional, cell-based; settings: filed as agonist
T1 sequence (whole entry): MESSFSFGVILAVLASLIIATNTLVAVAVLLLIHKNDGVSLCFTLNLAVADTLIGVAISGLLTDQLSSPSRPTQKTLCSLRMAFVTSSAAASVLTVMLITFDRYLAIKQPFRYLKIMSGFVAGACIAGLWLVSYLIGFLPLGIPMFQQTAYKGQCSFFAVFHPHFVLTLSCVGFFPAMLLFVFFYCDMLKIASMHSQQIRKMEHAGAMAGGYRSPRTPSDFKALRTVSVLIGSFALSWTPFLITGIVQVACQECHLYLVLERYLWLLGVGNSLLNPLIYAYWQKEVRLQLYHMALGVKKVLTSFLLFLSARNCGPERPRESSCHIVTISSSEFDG

[15] = Toxicity in female Wistar rat assessed as albumin level at 400 mg/kg, po after 28 days (reference value: 3.57 +/- 0.14 g.dl); type: organism-based; settings: in vivo, 672 h, time 28 day
[16] = Toxicity in female Wistar rat assessed as ratio of ovaries to body weight at 100 mg/kg, po after 28 days (reference value: 0.091 +/- 0.009); type: organism-based; settings: in vivo, 672 h, time 28 day
[17] = Toxicity in female Wistar rat assessed as ratio of thymus to body weight at 100 mg/kg, po after 28 days (reference value: 0.260 +/- 0.025); type: organism-based; settings: in vivo, 672 h, time 28 day
[18] = Toxicity in male Wistar rat assessed as albumin level at 400 mg/kg, po after 28 days (reference value: 3.56 +/- 0.08 g.dl); type: organism-based; settings: in vivo, 672 h, time 28 day
[19] = Toxicity in female Wistar rat assessed as ALT level at 200 mg/kg, po after 28 days (reference value: 21.28 +/- 2.31 U/L); type: organism-based; settings: in vivo, 672 h, time 28 day
[20] = Toxicity in male Wistar rat assessed as ALP level at 100 mg/kg, po after 28 days (reference value: 174.77 +/- 25.42 U/L); type: organism-based; settings: in vivo, 672 h, time 28 day
[21] = Toxicity in female Wistar rat assessed as urea level at 100 mg/kg, po after 28 days (reference value: 48.09 +/- 5.3 mg/dl); type: organism-based; settings: in vivo, 672 h, time 28 day
Mus musculus [22] = assay: Antidiabetic activity in glucose-stimulated db/db mouse assessed as increase in glucose dependent insulin secretion at 50 mg/kg, po after 10 to 30 mins; type: functional, organism-based; settings: time 10-30 min
[23] = Toxicity in female Wistar rat assessed as ratio of uterus to body weight at 100 mg/kg, po after 28 days (reference value: 0.335 +/- 0.108); type: organism-based; settings: in vivo, 672 h, time 28 day
[24] = Toxicity in female Wistar rat assessed as albumin level at 100 mg/kg, po after 28 days (reference value: 3.57 +/- 0.14 g.dl); type: organism-based; settings: in vivo, 672 h, time 28 day
Mus musculus [25] = assay: Antidiabetic activity in glucose-stimulated db/db mouse assessed as increase in GLP-1 level secretion at 50 mg/kg, po after 10 mins; type: functional
Procedure, shortened: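 Male db/db mice received a single oral dose of 50 mg/kg, followed by a glucose load. Plasma active GLP-1 measured in pg/ml at 10 min after glucose.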

[26] = Toxicity in female Wistar rat assessed as AST level at 400 mg/kg, po after 28 days (reference value: 128.84 +/- 21.42 U/L); type: organism-based; settings: in vivo, 672 h, time 28 day
Mus musculus [27] = assay: Antidiabetic activity in db/db mouse assessed as reduction in blood glucose level at 50 mg/kg, po pretreated for 30 mins followed by glucose-stimulation and measured up to 120 mins by OGTT method relative to control; type: functional; set-up: scale not given: the % may be the effect or the level left; settings: 0.5 h
Procedure, shortened: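 db/db mice aged 5–7 weeks were fasted and grouped by fasting serum glucose. Single oral dose of 50 mg/kg; 30 min later basal bleed and oral glucose 2 g/kg. Serum glucose taken at 30, 60 and 120 min. AUC glucose excursion computed against a no-glucose water group and expressed as % reduction vs vehicle; mean ± s.e.m.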

[28] = Toxicity in female Wistar rat assessed as ratio of ovaries to body weight at 200 mg/kg, po after 28 days (reference value: 0.091 +/- 0.009); type: organism-based; settings: in vivo, 672 h, time 28 day
[29] = Tmax in Wistar rat at 10 mg/kg, po up to 24 hrs; type: ADME, organism-based; settings: in vivo; procedure, shortened: as §1
[30] = Toxicity in male Wistar rat assessed as albumin level at 100 mg/kg, po after 28 days (reference value: 3.56 +/- 0.08 g.dl); type: organism-based; settings: in vivo, 672 h, time 28 day

Cc1c(Oc2cccc(/C=C3\SC(=O)NC3=O)c2)ncnc1OC1CCN(C(=O)OC(C)(C)C)CC1
Activity [1]: 87.56 mg/dL | Ratio [2]: 3.285 | Ratio [3]: 3.304 | Activity [4]: 0.57 mg/dL | Activity [5]: 3.65 g/dL | AUC(0-t) at 24 h [6]: 1770 ng·h/mL | Activity [7]: 23.3 U/L | Activity [8]: 46.42 mg/dL | Activity [9]: 79.83 mg/dL | Activity [10]: 55.62 mg/dL | Activity [11]: 2.42 g/dL | Activity [12]: 22.37 U/L | Activity [13]: Non-Toxic | Emax [14]: 160% | Activity [15]: 3.57 g/dL | Ratio [16]: 0.089 | Ratio [17]: 0.241 | Activity [18]: 3.54 g/dL | Activity [19]: 22.2 U/L | Activity [20]: 152.22 U/L | Activity [21]: 47.84 mg/dL | Activity (Mus musculus [22]): Active | Ratio [23]: 0.345 | Activity [24]: 3.59 g/dL | fold change (FC) (Mus musculus [25]): 2.6 | Activity [26]: 123.93 U/L | Activity (Mus musculus [27]): 69.1% | Ratio [28]: 0.089 | Tmax [29]: 1.5 h | Activity [30]: 3.47 g/dL
